ChEMBL document CHEMBL4376902, “CN128: A New Orally Active Hydroxypyridinone Iron Chelator” (J Med Chem, 2020)

How the values were obtained:
[1] = Acid dissociation constant, pKa2 of the compound over pH 1.8 to 11.0 by spectrophotometric titration method; type: physicochemical
How it was run: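 Automated spectrophotometric titration with 0.1 M KOH in 0.1 pH-unit steps. Reading accepted as stable when drift was <0.01 pH unit after a 1.5 min incubation. 10 mm path length cuvette. Spectra fitted by computer to obtain the pKa values.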

[2] = Drug metabolism in rat bile assessed as (2S,3S,4S,5R,6S)-6-[[1-[(1R)-1-benzyl-2-hydroxyethyl]-2-methyl-4-oxo-3-pyridyl]oxy]-3,4,5-trihydroxy-tetrahydropyran-2-carboxylic acid formation at 150 umol/kg, po by LC/TOF/MS/MS analysis; type: ADME, organism-based; settings: in vivo
How it was run: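 Bile collected from rats after an oral dose of 150 μmol/kg. Metabolites characterised by β-glucuronidase hydrolysis and LC-TOFMS/MS. M2/M1 ratio followed over 8 h.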

[3] = target: T1, Cytochrome P450 2B6 (Homo sapiens, UniProt P20813); assay: Inhibition of CYP2B6 in human liver microsomes; type: ADME
T1 sequence (P20813 whole entry): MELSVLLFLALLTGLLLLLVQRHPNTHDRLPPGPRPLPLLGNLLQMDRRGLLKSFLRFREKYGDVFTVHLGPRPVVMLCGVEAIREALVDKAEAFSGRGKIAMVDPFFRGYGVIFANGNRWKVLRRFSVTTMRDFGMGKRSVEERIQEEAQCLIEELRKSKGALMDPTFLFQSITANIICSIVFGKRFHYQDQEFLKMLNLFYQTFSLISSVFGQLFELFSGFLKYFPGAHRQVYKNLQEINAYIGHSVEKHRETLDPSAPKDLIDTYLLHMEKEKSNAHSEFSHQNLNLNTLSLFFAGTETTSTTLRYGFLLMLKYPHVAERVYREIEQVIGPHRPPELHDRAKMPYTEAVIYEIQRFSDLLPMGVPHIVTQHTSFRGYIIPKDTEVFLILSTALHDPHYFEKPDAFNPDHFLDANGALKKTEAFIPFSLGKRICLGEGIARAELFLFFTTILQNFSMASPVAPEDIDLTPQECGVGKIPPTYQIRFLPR

[4] = target: T2, Cytochrome P450 2C8 (Homo sapiens, UniProt P10632); assay: Inhibition of CYP2C8 in human liver microsomes; type: ADME
T2 sequence (P10632 whole entry): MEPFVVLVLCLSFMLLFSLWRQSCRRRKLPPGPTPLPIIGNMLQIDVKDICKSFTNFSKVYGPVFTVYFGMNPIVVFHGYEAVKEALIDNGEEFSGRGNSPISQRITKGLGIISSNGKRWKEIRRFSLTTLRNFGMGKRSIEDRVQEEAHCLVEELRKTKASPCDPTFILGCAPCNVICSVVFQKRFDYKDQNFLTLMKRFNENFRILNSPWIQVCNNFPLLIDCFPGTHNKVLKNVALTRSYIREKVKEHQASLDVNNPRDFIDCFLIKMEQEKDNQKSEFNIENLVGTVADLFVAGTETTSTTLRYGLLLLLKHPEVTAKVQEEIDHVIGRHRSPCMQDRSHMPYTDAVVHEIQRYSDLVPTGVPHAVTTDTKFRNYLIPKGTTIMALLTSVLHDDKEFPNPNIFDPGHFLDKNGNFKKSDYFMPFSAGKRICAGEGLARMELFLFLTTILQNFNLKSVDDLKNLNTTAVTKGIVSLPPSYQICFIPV

[5] = Ratio of drug level in stomach to plasma in rat at 150 umol/kg, po measured within 10 mins by LC-MS/MS analysis; type: ADME, organism-based; settings: stomach and plasma
How it was run: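 SD rats (half male, half female, n = 6 per group) given a single oral 150 μmol/kg dose. Killed at 10 min, 30 min, 2 h or 6 h; tissues washed in saline, weighed and homogenised in acetonitrile/water 1:9 (125 mg/mL). Tissue levels compared with plasma.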

[6] = Drug level in rat liver at 150 umol/kg, po measured measured up to 6 hrs by LC-MS/MS analysis; type: ADME, organism-based; settings: in vivo
How it was run: (§1)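 Single oral dose of 150 μmol/kg to SD rats, half male and half female, n=6 per group. Rats decapitated at 10 min, 30 min, 2 h and 6 h. Tissues dissected, saline-washed, weighed and homogenised in acetonitrile/water 1:9 (125 mg/mL). Drug level measured against plasma; mean ± SE.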

[7] = Drug level in rat kidney at 150 umol/kg, po measured measured up to 6 hrs by LC-MS/MS analysis; type: ADME, organism-based; settings: in vivo; how it was run: as §1
[8] = Binding affinity to Zn2+ ion assessed as affinity constant by spectrophotometric titration method
[9] = Binding affinity to Fe3+ ion assessed as affinity constant by spectrophotometric titration method
How it was run: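 Automated spectrophotometric titration with 0.1 M KOH in 0.1 pH steps, 3 min equilibration per step, 50 mm cuvette, iron complexes at ca. 40 µM. Titrated in competition with metal hydrolysis species up to pH 12.0. Hydrolysis constants taken from critical compilations. Iron spectra fitted over 400–700 nm.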

[10] = test system: Rattus norvegicus; assay: Iron scavenging activity in iron-overloaded rat assessed as iron removal efficacy at 75 to 1200 umol/kg, po relative to control; type: functional
How it was run: (§2)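 Male SD rats (300 g), fasted overnight, given about 1 μC 59Fe-ferritin i.v. under isoflurane; chelator by oral gavage 1 h later; doses 75, 150, 300, 600 and 1200 μmol/kg. Rats housed in metabolic cages, food returned 1 h post-dose; killed 24 h after ferritin injection. Urine, faeces, liver and gut gamma-counted. Iron removal expressed as % efficacy.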

[11] = test system: Rattus norvegicus; assay: Iron scavenging activity in iron-overloaded rat assessed as iron removal efficacy at 150 to 300 umol/kg, po relative to deferiprone; type: functional; how it was run: as §2
[12] = Toxicity in iron-overloaded rat assessed as induction of mortality at 75 to 1200 umol/kg, po; settings: in vivo
[13] = Apparent clearance in Sprague-Dawley rat at 300 umol/kg, po measured up to 1440 mins by LC/MS/MS analysis; type: ADME, organism-based; settings: in vivo, read-out: CL(app) (converted)
[14] = Apparent volume of distribution in Sprague-Dawley rat at 150 umol/kg, po measured up to 1440 mins by LC/MS/MS analysis; type: ADME, organism-based; settings: in vivo, 24 h
[15] = Apparent volume of distribution in Sprague-Dawley rat at 300 umol/kg, po measured up to 1440 mins by LC/MS/MS analysis; type: ADME, organism-based; settings: in vivo, 24 h
[16] = Toxicity in Sprague-Dawley rat assessed as induction of histopathological changes in pancreas at 25 to 116 mg/kg, po dosed daily for 4 weeks during chronic 4 week toxicity test; type: organism-based; settings: in vivo, 672 h
[17] = Toxicity in Sprague-Dawley rat assessed as induction of histopathological changes in bone marrow at 25 to 116 mg/kg, po dosed daily for 4 weeks during chronic 4 week toxicity test; type: organism-based; settings: in vivo, 672 h
[18] = test system: Mus musculus; assay: Toxicity in mouse assessed as reduction in neutrophils counts at 200 mg/kg, po dosed once daily for 2 months as 5 days per week schedule; settings: in vivo, 120 h
[19] = test system: Mus musculus; assay: Toxicity in mouse assessed as reduction in lymphocytes counts at 200 mg/kg, po dosed once daily for 2 months as 5 days per week schedule; settings: in vivo, 120 h

SMILES: Cc1c(O)c(O)cc[n+]1[C@@H](CO)Cc1ccccc1.[Cl-]
- pKa [1]: 9.9
- Drug metabolism [2]: Metabolite_Detected
- IC50 [3]: > 200 µM
- IC50 [4]: > 200 µM
- Kp at 10 min [5]: 3.3 to 8.8
- Drug uptake [6]: Not Active
- Drug uptake [7]: Not Active
- K [8]: 6.15 pM
- log K [8]: 7.05
- K [9]: 19.8 pM
- log K [9]: 14.8
- Activity [10]: 3.6 - 48.5%
- fold change (FC) [11]: 3.1 - 3.8
- Activity [12]: Non-Toxic
- CL/F [13]: 15.3 mL/min/kg
- Vz [14]: 5.29 L/kg
- Vz [15]: 3.72 L/kg
- Activity [16]: Toxic
- Activity [17]: Toxic
- Activity [18]: Non-Toxic
- Activity [19]: Non-Toxic
